# Measured values: ChEMBL document CHEMBL3621084, “Discovery of 2-Pyridinone Aminals: A Prodrug Strategy to Advance a Second Generation of HIV-1 Integrase Strand Transfer Inhibitors” (J Med Chem, 2015)
# Assays:
# [1] = tested on: Human immunodeficiency virus 1; assay: Antiviral activity against HIV1 infected in human MT4 cells expressing GFP incubated for 48 to 72 hrs in presence of 50% normal human serum by multiple round viral replication kinetics assay; assay type: functional
# [2] = tested on: Human immunodeficiency virus 1; assay: Antiviral activity against HIV1 infected in human MT4 cells expressing GFP incubated for 48 to 72 hrs in absence of 50% normal human serum by multiple round viral replication kinetics assay; assay type: functional
# [3] = Oral bioavailability in rat; assay type: ADME, organism-based; settings: in vivo
# [4] = tested on: Human immunodeficiency virus 1; assay: Resistance index, ratio of IC50 for antiviral activity against HIV1 expressing integrase Y143R mutant to IC50 for antiviral activity against HIV1 expressing wild type integrase; assay type: functional
# Summary of the method: (§1)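 Fold shift computed as the inflection point (IP) against mutant HIV-1 divided by the IP against wild-type virus. Both IPs come from a kinetic HIV replication (viral kinetics) potency assay run in 50% normal human serum (NHS).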
# [5] = Plasma clearance in dog; assay type: ADME, organism-based, Canis lupus familiaris
# [6] = tested on: Human immunodeficiency virus 1; assay: Resistance index, ratio of IC50 for antiviral activity against HIV1 expressing integrase E92Q mutant to IC50 for antiviral activity against HIV1 expressing wild type integrase; assay type: functional; summary of the method: as §1
# [7] = Intrinsic clearance in human hepatocytes at 1 uM by LC-MS/MS method; assay type: ADME, cell-based, Hepatocyte; settings: read-out: CLH
# [8] = tested on: Human immunodeficiency virus 1; assay: Resistance index, ratio of IC50 for antiviral activity against HIV1 expressing integrase Q148R mutant to IC50 for antiviral activity against HIV1 expressing wild type integrase; assay type: functional; summary of the method: as §1
# [9] = Oral bioavailability in dog; assay type: ADME, organism-based, Canis lupus familiaris; settings: in vivo
# [10] = Plasma clearance in rat; assay type: ADME, organism-based
# [11] = Half life in beagle dog at 0.5 mg/kg, iv by LC-MS/MS method; settings: in vivo
# [12] = Protein binding in beagle dog plasma at 2.5 uM incubated for 4 hrs by LC-MS/MS detection based equilibrium dialysis method; assay type: ADME, cell-free, Canis lupus familiaris; settings: read-out: PPB (converted)
# [13] = AUC (0 to infinity) in beagle dog at 1 mg/kg, po by LC-MS/MS method; assay type: ADME, organism-based, Canis lupus familiaris; design: dose 1 mg/kg, route oral, time infinity; settings: in vivo
# [14] = Solubility in FaSSiF at pH 6.5 at room temperature incubated for 4 hrs; assay type: physicochemical
# [15] = tested on: Canis familiaris; assay: AUC (0 to infinity) in beagle dog assessed as c(1R,2S,5R)-8'-(3-chloro-4-fluorobenzyl)-6'-hydroxy-1-(hydroxymethyl)-2'-methyl-9',10'-dihydro-1'H-spiro[bicyclo[3.1.0]hexane-2,3'-imidazo[5,1-a][2,6]naphthyridine]-1',5',7'(2'H,8'H)-trione evel at 2 mg/kg, po by LC-MS/MS method; assay type: ADME, organism-based, Canis lupus familiaris; design: dose 2 mg/kg, route oral, time infinity; settings: in vivo
# Summary of the method: (§2)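 Oral rising-dose studies were run in beagle dogs with prodrugs, at doses normalized to account for the promoiety so that they give the actual parent dose administered. The read-out was plasma exposure (AUC) of the parent compound.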
# [16] = Permeability in MDCK2 cells at 1 uM incubated for 3 hrs by LC-MS/MS method; assay type: ADME, cell-based, Canis lupus familiaris, MDCK-II; settings: dog, MDCK; read-out: permeability
# [17] = Plasma clearance in beagle dog at 0.5 mg/kg, iv by LC-MS/MS method; assay type: ADME, organism-based, Canis lupus familiaris
# [18] = Volume of distribution at steady state in beagle dog at 0.5 mg/kg, iv by LC-MS/MS method; assay type: ADME, organism-based, Canis lupus familiaris; settings: in vivo, read-out: Vdss
# [19] = Oral bioavailability in beagle dog at 1 mg/kg by LC-MS/MS method; assay type: ADME, organism-based, Canis lupus familiaris; settings: in vivo
# [20] = Solubility in SGF at pH 1.8 at room temperature incubated for 4 hrs; assay type: physicochemical
# [21] = Permeability in LLC-PK1 cells at 1 uM incubated for 3 hrs by LC-MS/MS method; assay type: ADME, cell-based, Sus scrofa; settings: pig, read-out: permeability
# [22] = target: Cytochrome P450 3A4 (Homo sapiens, UniProt P08684); assay: Time dependent inhibition of CYP3A4 (unknown origin); assay type: ADME
# [23] = Protein binding in human plasma at 2.5 uM incubated for 4 hrs by LC-MS/MS detection based equilibrium dialysis method; assay type: ADME, cell-free; settings: read-out: PPB (converted)
# [24] = (§3) AUC (0 to infinity) in jugular vein of portal vein-cannulated beagle dog assessed as (1R,2S,5R)-8'-(3-chloro-4-fluorobenzyl)-6'-hydroxy-1-(hydroxymethyl)-2'-methyl-9',10'-dihydro-1'H-spiro[bicyclo[3.1.0]hexane-2,3'-imidazo[5,1-a][2,6]naphthyridine]-1',5',7'(2'H,8'H)-trione level at 10 mg/kg, po by LC-MS/MS method; assay type: ADME, organism-based, Canis lupus familiaris; design: dose 10 mg/kg, time infinity, route oral; settings: in vivo
# Summary of the method: (§4)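 Portal vein-cannulated dogs received the prodrugs orally at doses normalized to 10 mg/kg of the parent molecule. Prodrug and parent concentrations were determined in plasma collected from the portal and jugular veins, and AUC was derived for each analyte at each site.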
# [25] = AUC (0 to infinity) in jugular vein of portal vein-cannulated beagle dog at 10 mg/kg, po by LC-MS/MS method; assay type: ADME, organism-based, Canis lupus familiaris; design: dose 10 mg/kg, time infinity, route oral; summary of the method: as §4
# [26] = AUC (0 to infinity) in portal vein of portal vein-cannulated beagle dog at 10 mg/kg, po by LC-MS/MS method; assay type: ADME, organism-based, Canis lupus familiaris; design: dose 10 mg/kg, time infinity, route oral; summary of the method: as §4
# [27] = Stability in SGF at pH 1.8 at 37 °C incubated for 4 hrs
# [28] = tested on: Canis familiaris; assay: AUC (0 to infinity) in beagle dog assessed as (1R,2S,5R)-8'-(3-chloro-4-fluorobenzyl)-6'-hydroxy-1-(hydroxymethyl)-2'-methyl-9',10'-dihydro-1'H-spiro[bicyclo[3.1.0]hexane-2,3'-imidazo[5,1-a][2,6]naphthyridine]-1',5',7'(2'H,8'H)-trione level at 30 mg/kg, po by LC-MS/MS method; assay type: ADME, organism-based, Canis lupus familiaris; design: dose 30 mg/kg, route oral, time infinity; settings: in vivo; summary of the method: as §2
# [29] = as §3, with “portal” for “jugular”; assay type: ADME, organism-based, Canis lupus familiaris; design: dose 10 mg/kg, route oral, time infinity; settings: in vivo; summary of the method: as §4
# [30] = Stability in FaSSiF at pH 6.5 at 37 °C incubated for 4 hrs
# [31] = tested on: Canis familiaris; assay: Oral bioavailability in beagle dog at 2 mg/kg by LC-MS/MS method; assay type: ADME, organism-based, Canis lupus familiaris; settings: in vivo
# [32] = AUC (0 to infinity) in Wistar-Hanover rat at 2 mg/kg, po by LC-MS/MS method; assay type: ADME, organism-based; design: dose 2 mg/kg, route oral, time infinity; settings: in vivo
# [33] = Plasma clearance in Wistar-Hanover rat at 0.2 mg/kg, iv by LC-MS/MS method; assay type: ADME, organism-based
# [34] = tested on: Canis familiaris; assay: AUC (0 to infinity) in beagle dog at 2 mg/kg, po by LC-MS/MS method; assay type: ADME, organism-based, Canis lupus familiaris; design: dose 2 mg/kg, route oral, time infinity; settings: in vivo
# [35] = Half life in Wistar-Hanover rat at 0.2 mg/kg, iv by LC-MS/MS method; settings: in vivo
# [36] = Half life in beagle dog at 0.5 mg/kg, iv by LC-MS/MS method; settings: in vivo; remark: listed apart in the source
# [37] = Oral bioavailability in Wistar-Hanover rat at 2 mg/kg by LC-MS/MS method; assay type: ADME, organism-based; settings: in vivo
# [38] = Volume of distribution at steady state in Wistar-Hanover rat at 0.2 mg/kg, iv by LC-MS/MS method; assay type: ADME, organism-based; settings: in vivo, read-out: Vdss
# Chain of Cytochrome P450 3A4 (P08684 whole entry): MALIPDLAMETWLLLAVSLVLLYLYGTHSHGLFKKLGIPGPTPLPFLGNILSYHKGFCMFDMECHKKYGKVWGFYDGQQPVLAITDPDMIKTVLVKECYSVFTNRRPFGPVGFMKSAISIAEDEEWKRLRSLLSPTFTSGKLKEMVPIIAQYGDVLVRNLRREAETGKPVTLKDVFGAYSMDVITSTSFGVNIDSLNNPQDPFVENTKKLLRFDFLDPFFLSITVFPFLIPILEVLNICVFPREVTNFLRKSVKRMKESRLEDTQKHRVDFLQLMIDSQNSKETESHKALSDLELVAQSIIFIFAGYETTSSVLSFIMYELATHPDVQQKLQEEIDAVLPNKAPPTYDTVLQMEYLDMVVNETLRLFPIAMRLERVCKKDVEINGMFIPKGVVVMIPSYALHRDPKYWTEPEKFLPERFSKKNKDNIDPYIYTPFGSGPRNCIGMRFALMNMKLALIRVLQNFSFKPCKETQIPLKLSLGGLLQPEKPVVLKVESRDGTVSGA
Structure (SMILES),IP [1],IP [2],Ratio IC50 [4],Ratio IC50 [6],Ratio IC50 [8],solubility at 4 h [14],AUC [15],"Papp at 3 h, 1 µM [16]",Vd [18],"Papp at 3 h, 1 µM [21]",other results
Cc1nnc(C(=O)NC(C)(C)c2nc(C(=O)NCc3ccc(F)cc3)c(O)c(=O)n2C)o1,53 nM,9 nM,,,,,,,,,
CC(C)n1c(C(=O)N(C)C)c2c(c(O)c1=O)C(=O)N(Cc1ccc(F)c(Cl)c1)CC2,53 nM,6 nM,2,1,1,,,,,,bioavailability [3]: 29%; clearance [5]: 2.2 mL/min/kg; CLint scaled at 1 µM [7]: < 20 mL/min/kg; bioavailability [9]: 44%; clearance [10]: 2.3 mL/min/kg
CN1C(=O)c2c3c(c(O)c(=O)n2[C@]12CC[C@@H]1C[C@@]12CO)C(=O)N(Cc1ccc(F)c(Cl)c1)CC3,32 nM,3 nM,1,1,1,30 µg/mL,8 µM·h,8.4 ×10⁻⁶ cm/s,0.4 L/kg,6.7 ×10⁻⁶ cm/s,"half-life [11]: 5 h; fraction unbound at 4 h, 2.5 µM [12]: 0.014; AUC(0-inf) [13]: 4.9 µM·h; clearance [17]: 1.9 mL/min/kg; bioavailability [19]: 26%; solubility at 4 h [20]: 17 µg/mL; TDI [22]: Not Active; fraction unbound at 4 h, 2.5 µM [23]: 0.02"
CC(C)OC(=O)OCOc1c2c(c3n(c1=O)[C@]1(CC[C@@H]4C[C@@]41CO)N(C)C3=O)CCN(Cc1ccc(F)c(Cl)c1)C2=O,,16 nM,,,,500 µg/mL,5 µM·h,19.7 ×10⁻⁶ cm/s,,26.5 ×10⁻⁶ cm/s,AUC [24]: 30.4 µM·h; AUC(0-inf) [25]: 0.037 µM·h; AUC(0-inf) [26]: 2.55 µM·h; remaining at 4 h [27]: > 98%; AUC [28]: 284 µM·h; AUC [29]: 27.3 µM·h; remaining at 4 h [30]: > 98%
O=C1N[C@]2(CC[C@H]3C[C@H]32)n2c1c1c(c(O)c2=O)C(=O)N(Cc2ccc(F)c(Cl)c2)CC1,600 nM,2.5 nM,1,3,5,,,,0.19 L/kg,,F [31]: 27%; AUC(0-inf) [32]: 189 µM·h; clearance [33]: 0.12 mL/min/kg; AUC [34]: 47 µM·h; half-life [35]: 14 h; half-life [36]: 16 h; bioavailability [37]: 29%; Vd [38]: 0.12 L/kg
